Laboratory results published in ChEMBL document CHEMBL1126988, “Quinolone antibacterials containing the new 7-[3-(1-aminoethyl)-1- pyrrolidinyl] side chain: the effects of the 1-aminoethyl moiety and its stereochemical configurations on potency and in vivo efficacy” (J Med Chem, 1993).
In brackets after ≈: the same amount, converted by molar mass.

Key:
Escherichia coli [1] = assay: Antibacterial activity in vitro against Escherichia coli Vogel; type: functional
In short: (§1)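 Standard microtitration broth assay against a panel of 10 Gram-positive and Gram-negative organisms. MIC read in µg/mL and averaged over multiple experiments.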

Escherichia coli [2] = assay: Antibacterial activity against Escherichia coli Vogel after oral administration in mouse; type: functional
Escherichia coli [3] = assay: Antibacterial activity against Escherichia coli Vogel after subcutaneous administration in mouse; type: functional
Enterobacter cloacae = assay: Minimum inhibitory concentration in vitro against Enterobacter cloacae MA 2646; type: functional
Enterococcus faecalis = assay: Minimum inhibitory concentration was evaluated in vitro against Enterococcus faecalis MGH-2; type: functional; in short: as §1
Klebsiella pneumoniae = assay: Minimum inhibitory concentration was evaluated in vitro against Klebsiella pneumoniae MGH2; type: functional; in short: as §1
Mus musculus [4] = species: Mus musculus; assay: Compounds were evaluated for phototoxicity no-effect dose in mouse; type: functional
In short: (§2)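 Depilated female CD-1 mice, five per dose plus controls. Animals are dosed orally and then exposed daily to UV-A (320–400 nm) for 3 h, for up to 4 days or until a definite positive response. Redness or erythema relative to controls, read 24 h after irradiation, counts as positive. Reported as the highest dose with no effect (mg/kg).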

Providencia rettgeri = assay: Minimum inhibitory concentration was evaluated in vitro against Providencia rettgeri M1771; type: functional; in short: as §1
Pseudomonas aeruginosa = assay: Minimum inhibitory concentration was evaluated in vitro against Pseudomonas aeruginosa UI-18; type: functional; in short: as §1
Staphylococcus aureus [5] = assay: Minimum inhibitory concentration was evaluated in vitro against Staphylococcus aureus H 228; type: functional; in short: as §1
Staphylococcus aureus [6] = assay: Minimum inhibitory concentration was evaluated in vitro against Staphylococcus aureus UC 76; type: functional; in short: as §1
Streptococcus pneumoniae = assay: Minimum inhibitory concentration was evaluated in vitro against Streptococcus pneumoniae SV-1; type: functional; in short: as §1
Streptococcus pyogenes [7] = assay: Minimum inhibitory concentration was evaluated in vitro against Streptococcus pyogenes C 203; type: functional; in short: as §1
[8] = Compound was evaluated for clonogenic cytotoxicity against hamster V-79 cells; 50% Inhibition; type: functional, cell-based; conditions: Cricetulus griseus, V79
In short: (§3)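 Chinese hamster V-79 cells grown overnight, then drug-treated for 3 h at 37 °C. Medium is replaced with fresh medium and cells are incubated 5 days to allow colony formation. IC50 (µg/mL) is the concentration inhibiting colony formation by 50% relative to control.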

Mus musculus [9] = species: Mus musculus; assay: Compound was evaluated for phototoxicity no-effect dose in mouse; type: functional; in short: as §2
[10] = Clonogenic cytotoxicity against hamster V-79 cells; type: functional, Cricetulus griseus, V79; in short: as §3
Streptococcus pyogenes [11] = assay: Compound was evaluated in vivo for antibacterial activity for mouse protection against Streptococcus pyogenes C 203 after subcutaneous administration; type: functional; conditions: sc, read-out: PD50
Streptococcus pyogenes [12] = assay: Compounds were evaluated in vivo for antibacterial activity for mouse protection against Streptococcus pyogenes C 203 after oral administration; type: functional
DNA gyrase = DNA gyrase (Escherichia coli, UniProt P0AES4+P0AES6); assay: Inhibition against DNA gyrase; type: protein-complex assay
[13] = Staphylococcus aureus, read-out: MIC

**Q.** Which results are given for CN[C@H](C)[C@@H]1CCN(c2nc3c(cc2F)c(=O)c(C(=O)O)cn3C2CC2)C1?
**A.** MIC (Escherichia coli [1]; Escherichia coli, read-out: MIC): 0.1 µg/mL (≈ 0.267 µM); ED50 (Escherichia coli [2]; Escherichia coli, po, read-out: PD50): 5 mg/kg; ED50 (Escherichia coli [3]; Escherichia coli, sc, read-out: PD50): 1 mg/kg; MIC (Enterobacter cloacae; Enterobacter cloacae, read-out: MIC): 0.1 µg/mL (≈ 0.267 µM); MIC (Enterococcus faecalis; Enterococcus faecalis, read-out: MIC): 0.1 µg/mL (≈ 0.267 µM); MIC (Klebsiella pneumoniae; Klebsiella pneumoniae, read-out: MIC): 0.2 µg/mL (≈ 0.534 µM); Dose (Mus musculus [4]): 30 mg/kg; MIC (Providencia rettgeri; Providencia rettgeri, read-out: MIC): 0.4 µg/mL (≈ 1.07 µM); MIC (Pseudomonas aeruginosa; Pseudomonas aeruginosa, read-out: MIC): 1.6 µg/mL (≈ 4.27 µM); MIC (Staphylococcus aureus [5]; [13]): 0.1 µg/mL (≈ 0.267 µM); MIC (Staphylococcus aureus [6]; [13]): 0.05 µg/mL (≈ 0.134 µM); MIC (Streptococcus pneumoniae; Streptococcus pneumoniae, read-out: MIC): 0.025 µg/mL (≈ 0.0668 µM); MIC (Streptococcus pyogenes [7]; Streptococcus pyogenes, read-out: MIC): 0.05 µg/mL (≈ 0.134 µM); IC50 [8]: 88 µg/mL (≈ 235 µM)

**Q.** For C[C@@H](N)[C@H]1CCN(c2nc3c(cc2F)c(=O)c(C(=O)O)cn3C2CC2)C1 (mixture of isomers), which MIC (Escherichia coli [1]) is on record?
**A.** Its MIC is 0.025 µg/mL.

**Q.** What about the PD50 (Escherichia coli [2]) of the same compound?
**A.** The PD50 was 2 mg/kg.

**Q.** And the PD50 (Escherichia coli [3])?
**A.** The PD50 was 0.4 mg/kg.

**Q.** What about the MIC (Enterobacter cloacae) of the same compound?
**A.** The MIC was 0.05 µg/mL.

**Q.** What about the MIC (Enterococcus faecalis) of the same compound?
**A.** Its MIC is 0.013 µg/mL.

**Q.** What about the MIC (Klebsiella pneumoniae) of the same compound?
**A.** Its MIC is 0.05 µg/mL.

**Q.** What about the Dose (Mus musculus [9]) of the same compound?
**A.** The Dose was 30 mg/kg.

**Q.** What about the MIC (Providencia rettgeri) of the same compound?
**A.** The MIC was 0.1 µg/mL.

**Q.** And the MIC (Pseudomonas aeruginosa)?
**A.** The MIC was 0.4 µg/mL.

**Q.** What about the MIC (Staphylococcus aureus [5]) of the same compound?
**A.** The MIC was 0.025 µg/mL.

**Q.** What about the MIC (Staphylococcus aureus [6]) of the same compound?
**A.** The MIC was 0.003 µg/mL.

**Q.** And the MIC (Streptococcus pneumoniae)?
**A.** Its MIC is 0.003 µg/mL.

**Q.** And the Cytotoxicity [10]?
**A.** The Cytotoxicity was 33 µg/mL.

**Q.** What about the ED50 (Streptococcus pyogenes [11]) of the same compound?
**A.** Its ED50 is 1 mg/kg.

**Q.** What about the PD50 (Streptococcus pyogenes [12]) of the same compound?
**A.** The PD50 was 3 mg/kg.

**Q.** And the MIC (Streptococcus pyogenes [7])?
**A.** Its MIC is 0.013 µg/mL.

**Q.** And the IC50 (DNA gyrase)?
**A.** Its IC50 is 2.08 µM.
